Screens as filed in PubChem.
INS-1E GSIS act – primary screen for activators of insulin secretion dependent on glucose, INS-1E cells, GLuc reporter luminescence; INS-1E GLuc reporter insulin secretion, 2-3 h; activation, % at 16.6 µM; 370,000 tested, 0.61% active; AID 743287;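 active means lowest replicate activation of at least 40%, so every replicate reaches that level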;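 further: 0% = median of neutral control wells and 100% = median of IBMX positive control wells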
ERp5 block – inhibitors of human ERp5 | Q15084 | ERp5 insulin aggregation, absorbance 650 nm, 90 min | inhibition, % at 9.99 µM | 350,000 tested, 0.05% active | AID 651711;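 active means mean replicate inhibition above about 25%, with every replicate also reaching it, limit read from the data, passing the limit was not always enough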
S100A4 inh HTS – inhibitors of human S100A4 binding to myosin IIA peptide. AID 652163. inhibition, % at 10.7 µM. S100A4/TAMRA-MyoIIA peptide fluorescence polarization. P26447. 360,000 tested, 0.14% active;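 active means mean inhibition of at least 70% across replicates, with every replicate also reaching that level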
Target sequence (P26447 whole entry, looked up): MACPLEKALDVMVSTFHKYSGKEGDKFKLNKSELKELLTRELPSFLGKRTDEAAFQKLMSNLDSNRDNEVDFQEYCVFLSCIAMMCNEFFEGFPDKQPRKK
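Test system: S100A4 monomer protein. Medium: HEPES buffer with Ca2+, pH 7.2. Reagent: fluorescent myosin IIA peptide, 5 nM. Compound dosing: single-point compound testing. Timing: 5 min between mix addition and reading. Benchmarks: DMSO neutral and TFP positive wells.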
PDI inh – blocks human protein disulfide isomerase activity. P07237. 350,000 tested, 0.052% active. PDI insulin aggregation turbidity, A650, 90 min. inhibition, % at 10 µM;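 active means mean inhibition across replicates of 30% or more, whatever share of single replicates reach that level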
SIRT5 block – blocks human SIRT5 desuccinylation of peptide | inhibition, % at 15 µM | 330,000 tested, 1.1% active | Q9NXA8 | Purified SirT5, succinyl-peptide AMC, trypsin-coupled fluorescence; in the data active means inhibition above about 15%
Target sequence (Q9NXA8 whole entry, looked up): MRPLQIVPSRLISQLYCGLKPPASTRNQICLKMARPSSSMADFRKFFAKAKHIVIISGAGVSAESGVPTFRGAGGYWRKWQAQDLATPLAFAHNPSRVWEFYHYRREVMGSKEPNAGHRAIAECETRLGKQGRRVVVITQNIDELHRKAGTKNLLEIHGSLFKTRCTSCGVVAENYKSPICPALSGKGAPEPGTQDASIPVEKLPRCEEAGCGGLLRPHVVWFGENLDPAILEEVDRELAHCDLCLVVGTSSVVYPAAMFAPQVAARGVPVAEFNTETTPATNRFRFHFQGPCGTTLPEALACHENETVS
* = called active by the depositor; x = no result given; ! = not active in a repeat. Rows were chosen to be rich in hits. Some 1.5% of all compounds tested hit in one or more screens of this group.

SMILES | INS-1E GSIS act | ERp5 block | S100A4 inh HTS | PDI inh | SIRT5 block
Cc1ncc(CN2CCC(CO)(Cc3ccccc3)CC2)s1 | 1 | 9 | 4 | 16 | 18*
CC(=O)C[C@H](O)CC(=O)[C@H]1OC(=O)CCCCC/C=C/Cc2ccccc21 | -9 | 6 | -4 | 2 | x
CCCCC(CC)C(=O)Oc1ccc(O)c(C(C)(C)C)c1 (stereo not drawn) | 511* | -5 | -8 | -3 | 19*
C[C@@H]1CN([C@H](C)CO)C(=O)Cc2cc(NC(=O)C3CC3)ccc2O[C@@H]1CN(C)Cc1ccc(C(=O)O)cc1 | 29 | 12 | 33 | x | -4
O=C(CN1CCOCC1)NCC[C@H]1CC[C@H](NC(=O)Nc2ccc(F)cc2)[C@H](CO)O1 | -5 | 3 | 3 | x | 4
O=c1[nH]c2cc(Cl)ccc2n(CCNc2ncc(C(F)(F)F)cc2Cl)c1=O | 72* | x | x | -15 | x
Cc1noc(C)c1S(=O)(=O)Nc1ccc2c(c1)C(=O)N([C@@H](C)CO)C[C@@H](C)[C@@H](CN(C)C(=O)NC1CCCCC1)OCCCC[C@@H](C)O2 | -20 | -1 | 10 | x | 4
CCCC(=O)Nc1ccc2c(c1)C(=O)N(C)C[C@@H](OC)[C@H](C)CN(Cc1ccccn1)[C@H](C)CO2 | 6 | -3 | 5 | x | -5
C[C@H]1CCCCO[C@H](CN(C)C(=O)CCCN(C)C)[C@@H](C)CN([C@@H](C)CO)C(=O)c2cc(NC(=O)Nc3cccc4ccccc34)ccc2O1 | -6 | 0 | 9 | x | 0
C=CC[C@]1(C(=O)OC)N=C(c2ccc(OCCCO)cc2)O[C@H]1c1ccccc1 | x | 0 | -1 | x | -1
CN(c1ccc(C(=O)N2CCN(Cc3ccccc3)CC2)cc1)S(=O)(=O)c1ccccc1 | 56* | 0 | 4 | 1 | 0
CO[C@H]1CN(C)C(=O)c2cc(NC(=O)CC(F)(F)F)ccc2OC[C@H](C)N(C(=O)C2CC2)C[C@@H]1C | 6 | 42* | -3 | x | -2
CCCCCCN1CCN(C2CN(C3CCCCC3)S(=O)(=O)C2)CC1 (stereo not drawn) | -5 | 3 | 2 | x | 39*
Cc1cc(C)n(-c2nc(NCCN(C)C)c3c4c(sc3n2)CCCC4)n1 | 53* | 3 | 6 | 1 | -5
CC1=NN(C(N)=S)C(=O)C1N=Nc1ccccc1C (stereo not drawn) | 65* | x | x | 12 | x
C[C@H]1CN([C@@H](C)CO)C(=O)c2cccc(NC(=O)CCCCCC(=O)Nc3ccccc3N)c2O[C@@H]1CN(C)Cc1ccc(Cl)c(Cl)c1 | -6 | 1 | 8 | x | -1
O=C(C1CCCC1)N1C[C@@H]2[C@H](c3ccccc31)[C@@H](CO)N2C(=O)c1ccccc1F | 2 | -1 | 115* | x | 7
C[C@H](CO)N1C[C@H](C)[C@H](CN(C)Cc2ccc(-c3ccccc3)cc2)Oc2ccc(NS(=O)(=O)c3ccc(F)cc3)cc2C1=O | -26 | -5 | -4 | x | 15
C[C@@H]1CN([C@@H](C)CO)C(=O)c2cccc(NC(=O)C3CC3)c2O[C@@H]1CN(C)S(C)(=O)=O | 16 | -2 | 124* | x | -1
O=C(CN1CCOCC1)NCC[C@H]1CC[C@@H](NC(=O)Nc2ccc(F)cc2)[C@@H](CO)O1 | 5 | -1 | -1 | x | 4
O=C(CCN1CCOCC1)c1ccccc1 | 105* | 0 | -5 | -7 | -1
CCOC(=O)C1(C)CCN1C(=O)c1cccc(Cl)c1 (stereo not drawn) | -1 | -7 | 4 | 8 | 32*
CN(C)CCNC(=O)c1ccc2c(=O)n(Cc3ccc(Cl)cc3)c(=S)[nH]c2c1 | 1 | -5 | 1 | -1 | -3
CCS(=O)(=O)c1nc(S(=O)(=O)c2ccc(C)cc2)c(NCCCN2CCCC2=O)s1 | 7 | -5 | 84* | 2 | 6
C[C@@H]1ON(C)[C@H]2C[C@H]3c4[nH]c5cccc(Br)c5c4CCN3C(=O)[C@@H]12 | 125* | 4 | -12 | x | 0
SMILES | INS-1E GSIS act | ERp5 block | S100A4 inh HTS | PDI inh | SIRT5 block
COc1ccc(S(=O)(=O)Nc2cccc3c2O[C@@H](CN(C)Cc2ccc(C(F)(F)F)cc2)[C@@H](C)CN([C@@H](C)CO)C3=O)cc1 | -17 | 7 | 2 | x | 5
C[C@H](CO)N1C[C@H](C)[C@H](CN(C)S(C)(=O)=O)OCCCC[C@H](C)Oc2ccc(NS(=O)(=O)c3ccc(Cl)cc3)cc2C1=O | -14 | -1 | 6 | x | 0
CCC(=O)N[C@H]1C=C[C@H](CC(=O)NCc2cc(F)cc(F)c2)O[C@@H]1CO | 4 | 1 | 2 | x | 2
CCCN1C(=O)/C(=C2\SC(N3CCCCC3)=NC2=O)c2ccccc21 | x | x | x | -1 | x
COC(=O)c1ccc(/C=C2/SC(=S)N(CCC(=O)NCCCN3CCOCC3)C2=O)cc1 | 10 | -3 | 24 | 8 | 23*
C[C@H]1CN([C@@H](C)CO)C(=O)c2cc(NC(=O)Cc3ccccc3)ccc2O[C@H]1CN(C)S(=O)(=O)c1ccc(Cl)cc1 | -14 | -1 | 10 | x | 10
CC(C)CC#Cc1ccc2c(c1)O[C@@H](CN(C)C(=O)c1cccc(F)c1)[C@H](C)CN([C@H](C)CO)S2(=O)=O | -5 | -1 | 6 | x | 16*
CSc1ccccc1OCc1cc(C(=O)N(C)C2CCCc3ccccc32)no1 (stereo not drawn) | -9 | 0 | -2 | -3 | 20*
CCN=c1sc(C(=O)OC)cc(=O)n1CC | x | x | x | 7 | x
CCn1c(=O)[nH]c(=O)c2c(N)c(C(=O)c3cc(F)ccc3F)sc21 | 55* | -4 | 2 | -3 | 3
COc1ccc(NC(=O)N(C)C[C@H]2OCCCC[C@@H](C)Oc3ccc(NS(=O)(=O)c4cn(C)cn4)cc3C(=O)N([C@@H](C)CO)C[C@@H]2C)cc1 | 8 | 22 | -28 | x | -4
C[C@@H]1CN([C@H](C)CO)C(=O)CCCn2nncc2CO[C@@H]1CN(C)S(=O)(=O)c1cccc(F)c1 | -7 | 2 | -6 | -2 | 15*!
Cc1nc(N)c(C#N)c(-c2cccnc2)c1-c1ccccc1 | 41* | 0 | -5 | -2 | 0
CCCOP(=O)(c1ccc(N(C)C)cc1)C(Nc1ccccc1)c1ccc(N(C)C)cc1 (stereo not drawn) | x | 3 | 6 | 3 | 29*
COc1ccc(NC(=O)[C@H](C)NC(N)=O)cc1S(=O)(=O)Nc1cc(C)ccc1Br | 24 | -9 | 3 | 2 | 16*
CC(C)C[C@H](NC(=O)c1[nH]cnc1C(=O)N[C@@H](Cc1ccccc1)C(=O)OC(C)(C)C)C(=O)OC(C)(C)C | -21 | 4 | 2 | -2 | x
CCNC(=O)C[C@@H]1C=C[C@H](NC(=O)C2CCOCC2)[C@H](CO)O1 | 3 | 4 | 5 | x | -1
C[C@H](CO)N1C[C@H](C)[C@@H](CN(C)C(=O)Nc2ccc3c(c2)OCO3)Oc2c(NC(=O)C3CC3)cccc2C1=O | 2 | 6 | -5 | 3 | 22*!
